In general, IC50 refers to the point on the concentration scale where inhibition reaches its midpoint.

Series [1] has as its system PANC-1. Description: Synergistic cytotoxicity against human PANC-1 cells assessed as combination index at 0.24 uM incubated for 72 hrs in the presence of 12 uM gemcitabine by MTT assay. It counts as functional.
Series [2] in a line: Toxicity in Balb/c mouse assessed as piloerection at 50 to 100 mg/kg, ip measured upto 24 hrs by Irwin test. It counts as organism-based. To be noted: in vivo, dose 50-100 mg/kg. In a few lines: (§1)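 Irwin primary observation in female Balb/c mice aged 7–8 weeks, 3 per group. Single i.p. doses of 0.01, 0.1, 1, 5, 10, 50 and 100 mg kg−1 in 0.2% HPMC in saline; vehicle controls observed in parallel, non-blind. Standardized grid including rectal temperature and pupil diameter scored at 15, 30, 60, 120 and 180 min and 24 h, with continuous watch over 0–15 min.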

Series [3] can be described thus: Selectivity index, ratio of IC50 for cytotoxicity against human BJ cells to IC50 for cytotoxicity against human PANC-1. It counts as toxicity, cell-based. Conditions: BJ cells and PANC-1 cells, read-out: Ratio IC50. The essentials:
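Selectivity index: BJ fibroblast IC50 over PANC-1 IC50, both from the 72 h MTT assay with 24 h pre-seeding (10 000 and 4000 cells/well). IC50 from three independent experiments.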

Series [4] is described as follows: Toxicity in Balb/c mouse assessed as decrease of respiration at 50 to 100 mg/kg, ip measured upto 24 hrs by Irwin test. It counts as organism-based. To be noted: in vivo, dose 50-100 mg/kg. In a few lines: as §1
The subject of series [5] is PANC-1. Put plainly: Induction of apoptosis in human PANC-1 cells assessed as late apoptotic cells at 2.82 uM incubated for 24 hrs by Annexin V-FITC/PI staining based flow cytometric analysis (reference value: 1.1%). It counts as functional. The essentials: (§2)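 PANC-1 seeded at 2 × 10^5 cells/well, grown 24 h, then treated 24 h. PI added just before flow cytometry. Quadrant percentages given as mean ± SD of three experiments. Untreated control.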
Background: Flow cytometry measures light scatter and fluorescence of single cells or particles in a stream.

The nature of series [6]: Toxicity in Balb/c mouse assessed as tremor at 50 to 100 mg/kg, ip measured upto 24 hrs by Irwin test. To be noted: in vivo, dose 50-100 mg/kg. It counts as organism-based. The essentials:
as §1

The test system of series [7] is PANC-1. Put plainly: Induction of apoptosis in human PANC-1 cells assessed as appearance of apoptotic bodies at 0.47 to 2.82 uM incubated for 24 hrs by Hoechst 33342 staining based fluorescence microscopic analysis. It counts as functional, cell-based. To be noted: dose 0.47-2.82 µM. In a few lines: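 PANC-1 at 6500 cells/well, pre-incubated 24 h, then treated for 24 h. Washed with PBS and stained with Hoechst 33342 (1 μg mL−1 in PBS) 10 min at 37 °C in the dark. Nuclear morphology imaged by high-content fluorescence microscopy with a DAPI filter. Untreated cells as control.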

The test system of series [8] is PANC-1. Put plainly: Induction of apoptosis in human PANC-1 cells assessed as late apoptotic cells at 0.94 uM incubated for 24 hrs by Annexin V-FITC/PI staining based flow cytometric analysis (reference value: 1.1%). It counts as functional. In a few lines: as §2
Series [9] deals with PANC-1. Put plainly: Induction of apoptosis in human PANC-1 cells assessed as viable cells at […] incubated for 24 hrs by Annexin V-FITC/PI staining based flow cytometric analysis (reference value: 89.8%). It counts as functional. To be noted: read-out: Activity. The essentials: as §2
Series [10] deals with PANC-1. Description: Induction of apoptosis in human PANC-1 cells assessed as viable cells at 1.88 uM incubated for 24 hrs by Annexin V-FITC/PI staining based flow cytometric analysis (reference value: 89.8%). It counts as functional. Conditions: read-out: Activity. In a few lines: as §2
Series [11] relates to PANC-1. Description: Inhibition of cell migration in human PANC-1 cells incubated upto 72 hrs by scratch wound healing assay. It counts as functional, cell-based. Conditions: dose 0.47-2.82 µM. In a few lines:
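Confluent PANC-1 monolayers (4000 cells/well seeded, 24 h) were scratched with a P200 tip and washed with PBS. Medium with compound or 0.5% DMSO control was added. Wound area imaged by high-content microscopy at 0, 24, 48 and 72 h.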

Series [12] can be described thus: Toxicity in Balb/c mouse assessed as ptosis at 50 to 100 mg/kg, ip measured upto 24 hrs by Irwin test. It counts as organism-based. Conditions: in vivo, dose 50-100 mg/kg. In a few lines: as §1
Series [13] has as its system PANC-1. Description: Induction of apoptosis in human PANC-1 cells assessed as viable cells at 2.82 uM incubated for 24 hrs by Annexin V-FITC/PI staining based flow cytometric analysis (reference value: 89.8%). It counts as functional. Conditions: read-out: Activity. In a few lines:
as §2

The next series concerns HT-29. Put plainly: Cytotoxicity against human HT-29 cells assessed as inhibition of cell growth incubated for 72 hrs by MTT assay. It counts as functional, cell-based. Conditions: HT-29, 72 h. In a few lines:
(§3)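 Cells seeded per well (HT-29 4500, PANC-1 4000, SK-MEL-28 3200, A375 1200, A549 2500, H2170 and BJ 10 000) and left 24 h. They were then exposed to increasing concentrations for 72 h and incubated 1 h with MTT 0.5 mg mL−1. Formazan was dissolved in DMSO and absorbance read at 550 nm. IC50 from three independent experiments. Final DMSO ≤0.5%.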
For orientation: Tetrazolium assays rely on reduction of a dye to a coloured formazan, in cell work by metabolically active cells.

Another series deals with A-375. Description: Cytotoxicity against human A-375 cells assessed as inhibition of cell growth incubated for 72 hrs by MTT assay. It counts as functional, cell-based. To be noted: A-375, 72 h. The essentials: as §3
Series [14] relates to PANC-1. Put plainly: Induction of apoptosis in human PANC-1 cells assessed as early apoptotic cells at 2.82 uM incubated for 24 hrs by Annexin V-FITC/PI staining based flow cytometric analysis (reference value: 5.2%). It counts as functional. The essentials:
as §2

Series [15] in a line: Cytotoxicity against human BJ cells assessed as inhibition of cell growth incubated for 72 hrs by MTT assay. It counts as toxicity, cell-based. In a few lines: as §3
The test system of series [16] is PANC-1. Description: Induction of apoptosis in human PANC-1 cells assessed as necrotic cells at […] incubated for 24 hrs by Annexin V-FITC/PI staining based flow cytometric analysis (reference value: 3.9%). It counts as functional. The essentials: as §2
Series [17] in a line: Toxicity in Balb/c mouse assessed as hypothermia at 50 to 100 mg/kg, ip measured upto 24 hrs by Irwin test. It counts as organism-based. To be noted: in vivo, dose 50-100 mg/kg. The essentials:
as §1

Structures are written as SMILES. The source made the active and inactive calls. The rule behind the calls is not given here.

`CCOC(=O)[C@]12CCC(C)(C)C[C@H]1C1=CC[C@@H]3[C@@]4(C)C(C=O)=C[C@@](C)(CO)[C@@H]4CC[C@@]3(C)[C@]1(C)CC2`: in the series with PANC-1 [1], the CI was determined as 0.75. Moreover, the Activity entry in series [2] is recorded as “Toxic”; in [4], “Toxic”; in the series on PANC-1 [5], 3.5%; in series [6], “Toxic”; in the series with PANC-1 [8] it was 1.2%; in series [12], “Toxic”. The Activity is given as 9.9% in the series with PANC-1 [14], 2.3% in the series with PANC-1 [16] and “Toxic” in [17]. Also, in series [3], the selectivity ratio was determined as 6.5. The outcome in the series with PANC-1 [7] was inactive. Also, the viability with PANC-1 [9] was 91.7%. For the same compound, the viability at 1.88 µM in the series on PANC-1 [10] is 87.3%. Also, in the series on PANC-1 [11], the inhibition result was “Dose-Dependent Effect”. Besides, the viability at 2.82 µM with PANC-1 [13] came out at 84.7%. Moreover, the values for the IC50 with HT-29 and in the series with A-375 were 0.51 µM and 0.58 µM, respectively. For the same compound, in series [15], the IC50 at 72 h came out at 3.06 µM.

For the origin of these results see ChEMBL document CHEMBL5230168, “Design, synthesis, and biological evaluation of new arjunolic acid derivatives as anticancer agents” (RSC Med Chem, 2023).
